This passage reports Km results from ChEMBL document CHEMBL1135890, “Structure-activity relationships of 2'-fluoro-2',3'-unsaturated D-nucleosides as anti-HIV-1 agents” (J Med Chem, 2002).

The term Km denotes the substrate concentration at which the rate is half of its maximum.

Substrate in data set [1]: Nc1ncnc2c1ncn2C1OC(CO)C=C1O
Briefly: (§1) Michaelis constant was determined against mammalian Adenosine deaminase. The gist of the method: (§2)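 Calf intestinal mucosa adenosine deaminase (EC 3.5.4.4), 0.15–0.24 unit depending on substrate. Substrate 15–200 μM in phosphate buffer pH 7.4 at 25 °C. Deamination followed by UV absorbance at 265 nm. Each reaction medium was checked by TLC or UV to confirm the deaminated substrate was the sole product.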

Substrate in data set [2]: Nc1ncnc2c1ncn2[C@@H]1O[C@H](CO)[C@@H](O)[C@H]1O
Described as §1. The gist of the method:
as §2

Substrate in data set [3]: Nc1ncnc2c1ncn2[C@@H]1O[C@H](CO)C=C1F
The description is as §1. The gist of the method: as §2

B1: Adenosine deaminase (Homo sapiens), P00813 (protein)
chain: MAQTPAFDKPKVELHVHLDGSIKPETILYYGRRRGIALPANTAEGLLNVIGMDKPLTLPDFLAKFDYYMPAIAGCREAIKRIAYEFVEMKAKEGVVYVEVRYSPHLLANSKVEPIPWNQAEGDLTPDEVVALVGQGLQEGERDFGVKARSILCCMRHQPNWSPKVVELCKKYQQQTVVAIDLAGDETIPGSSLLPGHVQAYQEAVKSGIHRTVHAGEVGSAEVVKEAVDILKTERLGHGYHTLEDQALYNRLRQENMHFEICPWSSYLTGAWKPDTEHAVIRLKNDQANYSLNTDDPLIFKSTLDTDYQMTKRDMGFTEEEFKRLNINAAKSSFLPEDEKRELLDLLYKAYGMPPSASAGQNL
For the protein B1, the Km in data set [1] came out at 30 µM; in data set [2], 5 µM; in data set [3], 23 µM.
